Screening data: PubChem BioAssay, The Scripps Research Institute Molecular Screening Center
Most compounds without a hit are left out; they make up all but 1.8% or so of the library.
NPY Y2 blocker – NPY-Y2 receptor antagonists, primary screen, cell-based. Neuropeptide Y receptor type 2 (Homo sapiens), P49146. NPY-Y2 expressing cells, antagonist mode. inhibition, % at 2.7 µM. 140,000 tested, 0.99% active; in the data active = inhibition above about 17%
NPY2 pot ag – NPY-Y2 potentiators or agonists, primary screen, cell-based. Neuropeptide Y receptor type 2 (Homo sapiens), P49146. cells expressing NPY-Y2, potentiator/agonist read-out. activation, % at 3.6 µM. 220,000 tested, 0.45% active; in the data active = activation above about 27%;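 also: cells stimulated with NPY near EC25 plus isoproterenol at EC100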
NPY1 pot ag – NPY-Y1 receptor potentiators or agonists, primary screen, cell-based. AID 1304, 2008. Neuropeptide Y receptor type 1 (Homo sapiens), P25929. NPY-Y1 expressing cells, potentiator/agonist activation. activation, % at 3.6 µM. 220,000 tested, 0.37% active; in the data active = activation above about 33%, passing the limit was not always enough;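 also: cells stimulated with NPY at EC10 then isoproterenol at EC100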
Target sequence (P25929 whole entry, looked up): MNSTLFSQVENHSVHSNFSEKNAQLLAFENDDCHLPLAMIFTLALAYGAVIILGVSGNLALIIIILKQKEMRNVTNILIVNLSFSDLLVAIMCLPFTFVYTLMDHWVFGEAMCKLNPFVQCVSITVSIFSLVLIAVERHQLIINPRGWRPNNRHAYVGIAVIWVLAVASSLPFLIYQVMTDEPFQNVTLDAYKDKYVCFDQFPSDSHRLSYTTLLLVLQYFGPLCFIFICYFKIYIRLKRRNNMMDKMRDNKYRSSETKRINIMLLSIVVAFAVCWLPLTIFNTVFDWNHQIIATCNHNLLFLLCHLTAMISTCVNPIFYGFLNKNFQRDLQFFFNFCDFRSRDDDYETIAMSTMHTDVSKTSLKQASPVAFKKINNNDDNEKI
NPY-Y1 antag – NPY-Y1 receptor antagonists, primary screen, cell-based | Neuropeptide Y receptor type 1 (Homo sapiens), P25929 | HEK293-CNG Y1 cells, membrane potential fluorescence; NPY at EC95, then isoproterenol | inhibition, % at 3.6 µM | 200,000 tested, 1% active | AID 1040, 2008;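 active = inhibition above the campaign mean inhibition of all tested compounds plus 3 SD, cut at about 20% in these data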
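Material: HEK293 cells co-expressing NPY Y1 receptor and cyclic-nucleotide gated channel. Timing: compound incubation 1 h at room temperature, readout 45 min post-stimulation. Signal: fluorescence, membrane potential probe.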
Large screens that a line does not name were inactive.

COc1cc2c(cc1OC)-c1cc(N3CCCCCC3)nc(=O)n1CC2	NPY Y2 blocker 32, NPY-Y1 antag 24
CC(C)Nc1ccc(Nc2ccnc3cc4ccccc4cc23)cc1	NPY2 pot ag 75, NPY1 pot ag 81 (no result: NPY Y2 blocker, NPY-Y1 antag)
COCCSc1nnc(NC(=O)C2CC(=O)N(c3ccccc3)C2)s1 (stereo unspecified)	none (no result: NPY Y2 blocker)
O=C(NCc1cccnc1)/C(=C\c1ccc(-c2ccc(Cl)c(Cl)c2)o1)S(=O)(=O)c1ccccc1	NPY Y2 blocker 17, NPY-Y1 antag 24
CCOc1ccccc1CN(CCc1ccc2c(c1)OCO2)Cc1ccccn1	NPY-Y1 antag 30.0
COc1nc(N(c2ccccc2)c2ccccc2)nc(-n2ccnc2)n1	none
Cc1ccc(C(C(=O)NC2CCCCC2)N(Cc2ccco2)C(=O)Cn2cnc3ccccc32)cc1 (stereo unspecified)	NPY Y2 blocker 75, NPY-Y1 antag 34
O=c1[nH]c2ccccc2nc1CCc1ccccc1	none (no result: NPY Y2 blocker)
CCOC(=O)Cn1c(-c2ccccc2)nc2ccccc2c1=O	none
Cc1ccc(OCC(=O)O/N=C(\N)Cc2ccc(Cl)cc2)cc1	NPY Y2 blocker 21, NPY-Y1 antag 22
Clc1ccc(CN(Cc2ccc(Cl)cc2)c2nn[nH]n2)cc1	NPY-Y1 antag 31 (no result: NPY Y2 blocker)
CCOC(=O)c1cnn(-c2nc(-c3ccccc3)nc3c2COC(C)(C)C3)c1N	none
COc1ccc2c(c1OC)C(=O)N(c1ccc(C)cc1)C2=O	none (no result: NPY Y2 blocker)
COC(=O)Nc1nc(-c2ccccc2)c(C(=O)c2ccccc2)s1	NPY-Y1 antag 29.5
CN(C)c1ccc(C(CNC(=O)c2ccccc2F)c2c[nH]c3ccccc23)cc1 (stereo unspecified)	none
COC(=O)C1=C(C)C(c2ccc(OC)cc2)NC(=O)N1 (stereo unspecified)	none (no result: NPY Y2 blocker)
O=C(Nc1ccc(CN2CCCCC2)cc1)c1cccc(Br)c1	NPY2 pot ag 55.6, NPY1 pot ag 43.1
CCCn1c(=O)c2ccccc2n2c(SCc3cc(=O)n4ccsc4n3)nnc12	NPY-Y1 antag 21.4
Cc1cccc(C)c1NC(=O)C[N+](C)(C)CC(O)COc1cccc2ccccc12 (stereo unspecified)	NPY2 pot ag 66.2, NPY1 pot ag 97.9 (no result: NPY Y2 blocker)
O=C(Nc1ccc(F)cc1)C1CCCN1S(=O)(=O)c1cccc2nsnc12 (stereo unspecified)	none (no result: NPY Y2 blocker, NPY-Y1 antag)
O=C(O)[C@@H]1CCCN1C(=O)c1ccco1	none
Cc1ccc(NCC(O)C(O)C(O)CO)c(N=Nc2ccccc2)c1C (stereo unspecified)	NPY2 pot ag 97.5, NPY1 pot ag 99.4 (no result: NPY Y2 blocker, NPY-Y1 antag)
Clc1ccc(COn2c(-c3ccccc3)nc3ccccc32)cc1	NPY Y2 blocker 37.2, NPY-Y1 antag 53.6
CCOC(=O)N1CCC(n2c(SCC(=O)NCCC3=CCCCC3)nc3ccccc3c2=O)CC1	NPY Y2 blocker 19.1, NPY-Y1 antag 36.2
Cc1nc2sccn2c(=O)c1CCN1CCC(=C(c2ccc(F)cc2)c2ccc(F)cc2)CC1	NPY Y2 blocker 39, NPY-Y1 antag 29
CCOc1ccc(NCc2cc3c(C(C)(C)C)nn(-c4ccccc4)c3[nH]c2=O)cc1	NPY2 pot ag 35.2, NPY1 pot ag 56.0
O=C(CSc1ncnc2scc(-c3ccccc3)c12)N1CCN(c2ccccc2F)CC1	NPY Y2 blocker 30, NPY-Y1 antag 33
COc1cc2c(cc1OC)-c1cc(NC3CCCCCC3)nc(=O)n1CC2	NPY Y2 blocker 43, NPY-Y1 antag 49
COc1cc2c(cc1OC)-c1cc(N3CCc4ccccc43)nc(=O)n1CC2	none (no result: NPY Y2 blocker, NPY-Y1 antag)
Fc1ccc(C(CCCn2nnc(-c3cccnc3)n2)c2ccc(F)cc2)cc1	none
COc1ccc(C)cc1NS(=O)(=O)c1ccc(NC(=O)CN(c2cc([N+](=O)[O-])ccc2C)S(C)(=O)=O)cc1	NPY2 pot ag 27, NPY1 pot ag 40
CS(=O)(=O)N(CC(=O)NCCSCc1cccc(Cl)c1)c1ccc2c(c1)OCO2	none
Cc1[nH]nc2c1C1(C(=O)N(Cc3ccc(Cl)cc3)c3ccccc31)C(C#N)=C(N)O2 (stereo unspecified)	none
Cc1sc2ncnc(N=Nc3c(O)[nH]c4ccccc34)c2c1C	none
O=C(NCc1ccc2c(c1)OCO2)c1cc([N+](=O)[O-])ccc1N1CCCCC1	NPY Y2 blocker 23, NPY-Y1 antag 25
CCO[C@H]1OC(C(=O)NCc2ccccc2)=C[C@@H](c2ccc(C(F)(F)F)cc2)[C@@H]1CCCO	NPY1 pot ag 37.5 (no result: NPY Y2 blocker)
CC(=O)N(c1nc(CCl)cs1)c1ccc(C)cc1C	none (no result: NPY Y2 blocker)
CN(C)c1nc(SCC#N)nc(N(C)C)n1	none
COc1ccc(OCC(O)CN2CCCCC2)cc1 (stereo unspecified)	none
CCOC(=O)CSC1=C(C#N)C(c2ccc(Cl)cc2)CC(=O)N1 (stereo unspecified)	none
COc1cc(OC)cc(C(=O)N[C@H](C(=O)NC23CC4CC(CC(C4)C2)C3)C(C)C)c1	none
CCOC(=O)c1oc2cccc(OCC(O)CNC(C)C)c2c1C (stereo unspecified)	NPY2 pot ag 105.3, NPY1 pot ag 110.8
